Experimental data from the RNAGym collection of RNA variant scans (doi:10.1126/science.aae0568).
Fewer inactive variants are shown than the library holds.

B1: tRNA (parent)
chain: GUUCCGUUGGCGUAAUGGUAACGCGUCUCCCUCCUAAGGAGAAGACUGCGGGUUCGAGUCCCGUACGGAACG

Variants of: B1
Test: yeast fitness relative to wild type (ratio to wild type); higher = fitter; tRNA-Arg(CCU), competitive growth, 37 C, YPD
Outline: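 Gene amplicons from the start population and from each of six end populations were read by 100-nucleotide paired-end sequencing. Those end populations came from pooled Saccharomyces cerevisiae strains carrying tRNA-Arg(CCU) gene variants at the native locus, competed in YPD at 37°C for 24 hours. Fitness relative to wild type was worked out from changes in genotype frequencies. Genotypes needed ≥ 100 starting reads, and estimates < 0.5 were set to 0.5.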

C4G U53A G63C and C5G U26G G38C G51C cannot be ordered by yeast fitness: no more than 0.5 for the first, no more than 0.5 for the second.

First: G12A C27G A43U
Second: A36G C55U G68C
The yeast fitness of the first is lower: 0.53 for the first, 0.594 for the second.

First: U7G A14U U19A C22U C61A U64A A69U
Second: C11U U19A G63C
The yeast fitness of the first is higher: 0.543 for the first, 0.53 for the second.

Going from U8A C34A A65U to C27A A42C C46U C62U, the yeast fitness rises from no more than 0.5 to 0.563.

A37C A45U G52C and U7G C22U G52A C55U cannot be ordered by yeast fitness: no more than 0.5 for the first, no more than 0.5 for the second.

Going from A20G C31U A42U C46U A65C to C29G G68C, the yeast fitness rises from no more than 0.5 to 0.595.

Compared with C27G A57U, C5U U28G C30G A40C A42U is lower in yeast fitness: 0.591 for the first, no more than 0.5 for the second.

G48A U54G A70U and U13G G39C C49G A65G cannot be ordered by yeast fitness: no more than 0.5 for the first, no more than 0.5 for the second.

Compared with G12C C29U, A14G A65G A70C is lower in yeast fitness: 0.85 for the first, 0.755 for the second.

First: U2C U13G C22U C60G A65G
Second: C24U A36G U47A
The yeast fitness of the first is lower: no more than 0.5 for the first, 0.529 for the second.

First: U16C C29U G63A
Second: U8A G17A U19C
The yeast fitness of the first is lower: 0.527 for the first, 0.586 for the second.

First: C31U C34G C49U G52A
Second: A45C A57C G58C
The yeast fitness of the first is higher: 0.725 for the first, 0.602 for the second.

Going from G41A A43G A70U to G18A U19A C61U, the yeast fitness falls from 0.659 to 0.61.

Compared with C4G G18C A37C A57C, C5G C27U G41C A57C is higher in yeast fitness: no more than 0.5 for the first, 0.565 for the second.

Compared with G10A A14G C34G, A42C A45U C46U is higher in yeast fitness: no more than 0.5 for the first, 0.861 for the second.

Going from C4G G10A U13A U26G C27G C29U C33U U53C C61U to A43C A65G, the yeast fitness rises from no more than 0.5 to 0.95.

G9C A15C G52C and C5G C24G C34G C46U C61A A70U cannot be ordered by yeast fitness: no more than 0.5 for the first, no more than 0.5 for the second.

First: C5G U7G A14C U19A G58C
Second: C46U A69U
The yeast fitness of the first is lower: 0.584 for the first, 1.03 for the second.

U7G C27U C33U C66U and G17C G52C U64A cannot be ordered by yeast fitness: no more than 0.5 for the first, no more than 0.5 for the second.

U2A G10A A20G U35C and G39C C49G A65U cannot be ordered by yeast fitness: no more than 0.5 for the first, no more than 0.5 for the second.

First: U35A G38C
Second: G12A C24U C49G G56C G58A
The yeast fitness of the first is higher: 0.527 for the first, no more than 0.5 for the second.

First: G17A C30G C46U G63C C66U
Second: U7A C11G C29U
The yeast fitness of the first is lower: no more than 0.5 for the first, 0.555 for the second.

First: U3G C55A
Second: C27G U28A C34U
The yeast fitness of the first is higher: 0.644 for the first, no more than 0.5 for the second.

U3A G41C C55U and G9C U28A C46U C60A A70C cannot be ordered by yeast fitness: no more than 0.5 for the first, no more than 0.5 for the second.

Going from A21U U64C to C5A U35G A42C A69C, the yeast fitness falls from 0.775 to 0.588.

First: U54G C55U
Second: A15C G23C C31U A57C C66U
The yeast fitness of the first is higher: 0.511 for the first, no more than 0.5 for the second.

Compared with A36G C62U, A20U A40U A69U is lower in yeast fitness: 1.05 for the first, 0.73 for the second.

Going from G38C G56C to G12A C27G U32G C60A, the yeast fitness falls from 0.516 to no more than 0.5.

Going from U2A A21U C29U A40U U53A C60A A65G to C11G C29A C61U, the yeast fitness rises from no more than 0.5 to 0.504.

Compared with U3A G63C, G17A A20C G25A C66A G68C is lower in yeast fitness: 0.743 for the first, no more than 0.5 for the second.

Going from C5A A37G to G50C C62G C66U, the yeast fitness rises from 0.7 to 0.968.

Compared with C22U A36C A37G A65G, A20G C34G A43U C66U is higher in yeast fitness: no more than 0.5 for the first, 0.546 for the second.

Going from G9C C30U A37G C55G to C4U C30A G68A, the yeast fitness rises from no more than 0.5 to 0.786.

Going from C5U C24A C55A A65G to U19G A21U C46U C66U, the yeast fitness rises from no more than 0.5 to 0.532.

G18C C49U C62U and C4U C29A C31G A42C A45U A69U cannot be ordered by yeast fitness: no more than 0.5 for the first, no more than 0.5 for the second.

First: C30A G67C
Second: C11U U32G C62A
The yeast fitness of the first is higher: 0.841 for the first, 0.618 for the second.

Compared with A15G A21C A65U, G44A C60G is higher in yeast fitness: 0.641 for the first, 0.667 for the second.

First: A20U C24U A42C C62G
Second: C55U G68U
The yeast fitness of the first is higher: 0.735 for the first, 0.64 for the second.

C5G U7G A57G and A21G C34U G63U cannot be ordered by yeast fitness: no more than 0.5 for the first, no more than 0.5 for the second.

First: A36G A37U C61G
Second: G25C U54G
The yeast fitness of the first is lower: no more than 0.5 for the first, 0.581 for the second.

First: G9C G17C C27G U35A C49A
Second: C33U C61A G63C A65G
The yeast fitness of the first is lower: no more than 0.5 for the first, 0.549 for the second.

Variant C11G G68C has a yeast fitness of 0.597.
